Laboratory results published in ChEMBL document CHEMBL1138628, “Synthesis, in vitro and computational studies of protein tyrosine phosphatase 1B inhibition of a small library of 2-arylsulfonylaminobenzothiazoles with antihyperglycemic activity” (Bioorg Med Chem, 2009).
Active and inactive are the calls of the source. The calls are words filed in the database; no cut-off is given here.

How the values were obtained:
[1] = target: T1, Tyrosine-protein phosphatase non-receptor type 1 (Homo sapiens) (UniProt P18031); assay: Inhibition of human recombinant PTP1B expressed in Escherichia coli TB1 assessed as residual activity at 40 uM
T1 sequence (whole entry): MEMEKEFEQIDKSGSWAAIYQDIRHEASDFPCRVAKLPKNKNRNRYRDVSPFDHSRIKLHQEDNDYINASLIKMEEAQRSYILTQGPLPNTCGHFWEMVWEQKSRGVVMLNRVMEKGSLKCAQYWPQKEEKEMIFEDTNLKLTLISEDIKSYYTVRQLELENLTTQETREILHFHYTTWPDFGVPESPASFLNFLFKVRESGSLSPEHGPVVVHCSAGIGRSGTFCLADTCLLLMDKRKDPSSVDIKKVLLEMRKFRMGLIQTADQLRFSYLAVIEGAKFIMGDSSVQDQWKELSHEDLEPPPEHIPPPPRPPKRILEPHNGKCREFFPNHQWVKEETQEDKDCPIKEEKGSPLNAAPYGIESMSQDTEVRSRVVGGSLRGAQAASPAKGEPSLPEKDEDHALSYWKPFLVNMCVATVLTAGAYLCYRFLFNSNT
Method in brief: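 Single-point screen at 37 °C, pH 7.0: compound at 40 µM final (from 20 mM DMSO solution) in buffer with 2 mM pNPP. Reaction started with 0.16 µg human recombinant PTP-1B in 1 ml. p-Nitrophenol read at 400 nm. Residual activity given as % of DMSO control; quadruplicate.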

Rattus norvegicus = assay: Antihyperglycemic activity against STZ-nicotinamide-induced diabetes in overnight fasted Wistar rat assessed as decrease in glycemia at 100 mg/kg, administered intragastrically after 5 to 7 hrs by glucose oxidase method; type: functional; parameters: scale not given: the % may be the effect or the level left
Method in brief: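 Male Wistar rats (200–250 g) made diabetic by i.p. nicotinamide 110 mg/kg (saline), then 15 min later i.p. streptozotocin 65 mg/kg (citrate pH 4.5), after overnight fast; hyperglycemia confirmed at 72 h. Test compounds 100 mg/kg or glibenclamide 5 mg/kg given orally as 1% Tween 80 suspension, n = 5. Caudal vein glucose (glucose oxidase glucometer) at 0, 1, 3, 5, 7 h; % variation versus 0 h.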

[2] = target: T2, Tyrosine-protein phosphatase non-receptor type 1 (Homo sapiens, UniProt P18031); assay: Inhibition of human recombinant PTP1B expressed in Escherichia coli TB1 by double reciprocal plot analysis
T2 sequence (P18031 whole entry): T1 sequence (whole entry)
Method in brief: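 Initial hydrolysis rates at 37 °C, pH 7.0, across pNPP 0.5–40 mM, with several inhibitor concentrations (e.g. 0, 5, 10, 20, 30 µM). Data analysed as Lineweaver–Burk (1/v vs 1/[S]) plots to assign inhibition type; quadruplicate.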

[3] = target: T1, Tyrosine-protein phosphatase non-receptor type 1 (Homo sapiens); assay: Reversible inhibition of human recombinant PTP1B expressed in Escherichia coli TB1 assessed as complete recovery of residual enzyme activity at 4 deg C at 100 uM after 1 hr
[4] = target: T1, Tyrosine-protein phosphatase non-receptor type 1 (Homo sapiens); assay: Inhibition of human recombinant PTP1B expressed in Escherichia coli TB1-catalyzed hydrolysis of p-nitrophenyl phosphate assessed as decrease in hydrolysis rate preincubated for 30 mins by slow binding assay
Method in brief: (§1)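 Time-course of pNPP hydrolysis by recombinant PTP-1B at several inhibitor concentrations, with p-nitrophenol release followed continuously at 400 nm. Initial rates and curve linearity examined, either without enzyme–inhibitor preincubation or after 30 min preincubation.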

[5] = target: T1, Tyrosine-protein phosphatase non-receptor type 1 (Homo sapiens); assay: Inhibition of human recombinant PTP1B expressed in Escherichia coli TB1-catalyzed hydrolysis of p-nitrophenyl phosphate assessed as decrease in hydrolysis rate by slow binding assay; method in brief: as §1
[6] = target: T2, Tyrosine-protein phosphatase non-receptor type 1; assay: Inhibition of human recombinant PTP1B expressed in Escherichia coli TB1 assessed as residual activity
Method in brief: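 Tagged human PTP-1B produced in E. coli TB1 from pGEX-2T, affinity-purified, thrombin-cleaved, gel-filtered. Run at 37 °C, pH 7.0, in 0.075 M β,β-dimethylglutarate with 1 mM EDTA and 1 mM DTT, substrate 2 mM pNPP (Km). IC50 used varying inhibitor, 10 nM enzyme, KOH stop, p-nitrophenol at 400 nm. Fit of vi/vo versus concentration; quadruplicate.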

[7] = target: T1, Tyrosine-protein phosphatase non-receptor type 1 (Homo sapiens); assay: Reversible inhibition of human recombinant PTP1B expressed in Escherichia coli TB1 assessed as complete recovery of residual enzyme activity at 37 deg C at 100 uM after 1 hr
[8] = target: T1, Tyrosine-protein phosphatase non-receptor type 1 (Homo sapiens); assay: Inhibition of human recombinant PTP1B expressed in Escherichia coli TB1-catalyzed hydrolysis of p-nitrophenyl phosphate assessed as decrease in hydrolysis rate using 25 mM pNPP as substrate
Method in brief: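 Rates at 37 °C, pH 7.0, with 25 mM pNPP (12.5-fold Km), with inhibitor at 2.5, 5.0, 10, 25, 50, 100 and 200 µM. Residual activity measured to test for partial inhibition; quadruplicate.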

With `CC(=O)Nc1ccc(S(=O)(=O)Nc2nc3ccc([N+](=O)[O-])cc3s2)cc1` the Activity [1] was “inactive”.
For `Cc1ccc2nc(NS(=O)(=O)c3ccc([N+](=O)[O-])cc3)sc2c1`, the Activity (Rattus norvegicus; route intragastric) was 27%, the Ki [2] was 7.1 µM and the Activity [3] was “Active”. The Activity [4] was “Active”, the Activity [1] was “Active” and the Activity [5] was “Active”. The IC50 [6] was 19.5 µM, the Activity [7] was “Active” and the Activity [8] was “Active”.
For `CCOc1ccc2nc(NS(=O)(=O)c3ccc([N+](=O)[O-])cc3)sc2c1`, the Ki [2] was 20.4 µM, the Activity [3] was “Active” and the Activity [4] was “Active”. For the same compound, the Activity [1] was “Active”, the Activity [5] was “Active” and the IC50 [6] was 40.9 µM. For the same compound, the Activity [7] was “Active” and the Activity [8] was “Active”.
In the case of `O=[N+]([O-])c1ccc(S(=O)(=O)Nc2nc3ccc(Cl)cc3s2)cc1`, the Activity [1] is reported as “inactive”.
With `COc1ccc2nc(NS(=O)(=O)c3ccc([N+](=O)[O-])cc3)sc2c1` the Activity [1] was “inactive”.
`COc1ccc(Cl)cc1C(=O)NCCc1ccc(S(=O)(=O)NC(=O)NC2CCCCC2)cc1` was tested, and the Activity (Rattus norvegicus) was “Active”.
In the case of `CCOc1ccc2nc(NS(=O)(=O)c3ccc(Cl)cc3)sc2c1`, the Activity [1] is reported as “inactive”.
